Hits are enriched below; roughly 4.6% of the tested compounds scored in any of these assays.
Rtt109 Vps75 – blocks Candida albicans Rtt109/Vps75 acetyltransferase activity; purified Rtt109/Vps75, ThioGlo CoA-SH fluorescence, 4 h; inhibition, % at 34.9 µM; 330,000 tested, 0.16% active; AID 540336;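 active means inhibition of at least 50% in every replicate; inconclusive means best replicate reaches 50% inhibition but some replicates fall short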
HDAC3 inh – human HDAC3 inhibition; inhibition, % at 8.3 µM; recombinant HDAC3, fluorogenic peptide/trypsin coupled, fluorescence; O15379; 320,000 tested, 0.15% active; in the data active means inhibition above about 26%, passing the limit was not always enough; inconclusive means no clear call, values can overlap the other calls
PfM18AAP inh – blocks P. falciparum M18 aspartyl aminopeptidase | inhibition, % at 7.35 µM | 290,000 tested, 1.2% active | recombinant PfM18AAP, H-Glu-NHMec fluorogenic cleavage;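 active means inhibition above the campaign mean inhibition over all tested compounds plus 3 SD, cut at about 28% in these data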;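 further: 0% = plate median of test compound wells and 100% = 2 mM ZnCl2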
UCH37 DUB inh – inhibitors of human deubiquitinating enzyme UCH37; Q9Y5K5; purified proteasome/UCH37, Ub-AMC cleavage fluorescence; inhibition, % (test concentration not listed); 330,000 tested, 0.33% active;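 active means mean inhibition over replicate wells above about 20%, limit read from the data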;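 further: 0% = compound-free wells with enzyme and 100% = wells lacking proteasome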
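assay system = human UCH37 enzyme supplied as purified proteasome complex | amount = proteasome at 0.15 nM in the dispensed enzyme solution | schedule = 30 min compound-proteasome preincubation then 25 min substrate reaction, room temperature | measured by = fluorescence, ex 355 nm, em 460 nm | benchmarks = no-proteasome wells (full inhibition) and compound-free wells (no inhibition)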
FAS TE block – FAS thioesterase (human) inhibition; 360,000 tested, 0.67% active; recombinant FAS-TE, OMFH fluorogenic substrate, fluorescence endpoint; AID 602261; P49327; inhibition, % at 15 µM;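 active means compounds whose normalised, plate-corrected inhibition of enzyme fluorescence in the single-dose primary screen is 50% or more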;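 further: 0% = DMSO with enzyme and 100% = substrate without enzyme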
ALR inh – human ALR oxidase inhibition via reduced H2O2 | P55789 | purified ALR, DTT oxidation, H2O2 HRP-luminol luminescence | inhibition, % (no concentration beside the values) | 290,000 tested, 3.8% active;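 active means mean replicate inhibition above about 79%, with every replicate also reaching it, limit read from the data; inconclusive means only one of the two criteria met; inactive means mean below limit and not every replicate reaching it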
* marks the source's active call; other numbers are inactive results; ? = inconclusive; . = not tested or not shown.

SMILES | Rtt109 Vps75 | HDAC3 inh | PfM18AAP inh | UCH37 DUB inh | FAS TE block | ALR inh
O=[N+]([O-])c1cc(-c2ncccn2)c([N+](=O)[O-])s1 | -2 | 4 | -49 | 8 | 12 | 98*
O=C(NNC(=O)c1cccnc1)NC1CCCCC1 | . | -5 | 3 | 0 | -6 | 18
CC(=O)N1CCC(c2c[nH]c3ccccc23)CC1 | 28 | 7 | 11 | 5 | -6 | 96*
Nc1c(N2CCN(c3ccccc3)CC2)c2ccccc2oc1=O | 3 | 4 | 22 | 1 | 24 | 98*
Cc1ccc(C)c(/C=N/Nc2nc3ccccc3c(=O)n2O)c1 | . | 9 | 31* | . | 13 | 6
COc1cc(OC)cc(-c2nnc(SCC(=O)N3CCCc4ccccc43)o2)c1 | 2 | -1 | -1 | 4 | 18 | -3
COc1cccc(NC(=S)NNC(=O)Cn2nc(C(F)F)cc2C(F)F)c1 | -4 | 5 | 19 | 1 | -7 | 84*
CC(=NNC(=O)c1cccnc1)c1ccccc1 | . | . | . | 2 | . | .
COc1ccc(OC)c(NC(=O)CCN2CCN(Cc3ccccc3)CC2)c1 | -3 | 1 | 1 | 3 | -7 | -52
CCCCCCn1c(=O)c(C(=O)NN=Cc2cccc(F)c2)c(O)c2ccccc21 | . | . | . | 1 | . | .
C/C(C=NNC(=O)C(O)c1ccccc1)=C\c1ccccc1 (centres undefined) | . | . | . | 1 | . | .
O=[N+]([O-])c1cccc(CSc2ncnc3ccccc23)c1 | 2 | -2 | -9 | 2 | 31 | 99*
CON=CC(=NNc1ccc(OC)cc1)C(=O)c1ccccc1 | . | . | . | 1 | . | .
O=C(NN=Cc1ccc([N+](=O)[O-])o1)c1cccc(S(=O)(=O)N2CCOCC2)c1 | . | . | . | 11 | . | .
Cc1cc(C(=O)NN=Cc2cccc(Cl)c2Cl)no1 | . | . | . | 2 | . | .
Nc1c(C(=O)NN=Cc2cccnc2)cnn1-c1ccccc1 | . | . | . | 5 | . | .
CC(=O)Nc1ccc(S(=O)(=O)n2cnc3cc(C)c(C)cc32)cc1 | 9 | -8 | 2 | 5 | -1 | 22
CS(=O)(=O)c1nc(-c2cccs2)cc(C(F)(F)F)n1 | . | -6 | -31 | . | . | 99*
CC(=NN1C(=O)c2ccccc2C1=O)c1cccc([N+](=O)[O-])c1 | . | . | . | 3 | . | .
O=C(O)c1ccccc1Nc1ccc(OC(F)F)cc1 | -5 | -1 | -8 | 4 | -5 | 100*
CNC(=O)c1ccc(Nc2nnc(-c3ccc(O)cc3)c3ccccc23)cc1 | -2 | 6 | 4 | -15 | -3 | 30
O=C(O)CCC(=NNC(=O)CNC(=O)C(c1ccccc1)c1ccccc1)c1ccccc1 | . | . | . | 3 | . | .
CN1CCN(c2nc(N3CCN(c4ccccc4)CC3)ncc2F)CC1 | -3 | 3 | -3 | 2 | 0 | 99*
C[n+]1c2n(c3ccccc31)N=C(c1ccc(Cl)cc1)CS2 | 9 | 55* | 5 | 11 | -6 | 99*
NC(=O)c1ccsc1N | . | -5 | 20 | . | . | 98*
SMILES | Rtt109 Vps75 | HDAC3 inh | PfM18AAP inh | UCH37 DUB inh | FAS TE block | ALR inh
CSc1nsc(SCC(=O)Nc2ccc(O)c(C(=O)O)c2)n1 | -9 | -10 | 4 | . | -4 | 82*
CCn1c(SCC(=O)N/N=C/c2ccc(O)c(OC)c2)nc2ccccc21 | -1 | 8 | 4 | . | -8 | 99*
COc1ccc(-n2ccnc(SCC(=O)NC3CCCCC3)c2=O)cc1 | 6 | 0 | 11 | -16 | -2 | 98*
Cc1sc(NC(=O)C2CCCCC2C(=O)O)c(C(N)=O)c1-c1ccccc1 (centres undefined) | -2 | 5 | 5 | 2 | -7 | 5
Cc1[nH]n(-c2ccccc2)c(=O)c1N=Nc1nccs1 | 8 | 0 | -2 | 21* | -4 | 21
CCOc1ccc(Oc2c(C=NNC(=O)COc3ccccc3OC)c(C)nn2-c2ccccc2)cc1 | . | . | . | 5 | . | .
COCCN1Cc2cccc(C(=O)Nc3ccc(-c4nc5ccccc5[nH]4)cc3)c2C1=O | 55* | -5 | 2 | . | -8 | -3
Cc1cc(C(=O)NN=Cc2cc(Br)c(Br)o2)n[nH]1 | . | . | . | 6 | . | .
COC(=O)NN=Cc1ccccc1Cl | . | . | . | 0 | . | .
CC1CCC(C(C)C)C(OCC(O)C[N+]2(C)CCCCC2)C1 (centres undefined) | 9 | 1 | 2 | 3 | -6 | 99*
COc1cc(/C=C(\C#N)C(=O)NC(C)C)cc(Cl)c1O | 16 | 4 | 11 | . | -3 | 97*
CCOC(=O)c1ccc(N2CSC3=C(C#N)C(c4ccc(OC)cc4OC)CC(=O)N3C2)cc1 (centres undefined) | 7 | ? | 21 | 4 | 19 | 0
CCCOc1ccc(/C=C2\SC(=S)N(CC3CCCO3)C2=O)cc1 (centres undefined) | -2 | -1 | 1 | 5 | 20 | -11
OCCCc1nc2ccccc2n1CCc1ccccc1 | 0 | 3 | 7 | 0 | -4 | -6
Cc1nc(NC(=O)c2ccccc2)sc1-c1csc(Nc2ccc(Cl)cc2Cl)n1 | . | 5 | -9 | . | . | 87*
N#Cc1c(SCC(=O)Nc2nc3ccc(Br)cc3s2)sc2c(O)cc(=O)[nH]c12 | -5 | 6 | 10 | . | 8 | 99*
Cc1cc(C(=O)Nc2ccccc2C(=O)O)oc1C | 2 | 0 | 7 | 4 | -3 | 98*
Cc1cc(C)n(-c2nc3ccccc3s2)n1 | -2 | 0 | -2 | 2 | 13 | .
N#Cc1cc([N+](=O)[O-])ccc1N1CCN(c2ccccc2O)CC1 | -2 | ? | 13 | 4 | 24 | 98*
Nc1cc(=O)[nH]c(SCc2cccc3ccccc23)n1 | 6 | 5 | -2 | 3 | 1 | 99*
COc1ccc(Oc2c(C)nc(SCC(=O)c3ccc(Cl)cc3)[nH]c2=O)cc1 | 16 | -1 | -1 | 2 | 8 | 88*
COc1ccc(S(=O)(=O)NN=C(C)c2ccncc2)cc1OC | . | . | . | 1 | . | .
COc1cc(NC(=O)Cc2cccs2)cc(OC)c1 | 2 | -3 | 5 | 4 | 1 | -9
CN(C)c1ccc(NC(=O)CSc2nc3ccccc3c(=O)n2CC2CCCO2)cc1 (centres undefined) | -19 | -11 | 8 | 1 | -1 | 87*
Cc1ccc(C=NNC(=O)CN2CCN(S(=O)(=O)c3ccc(Br)cc3)CC2)s1 | . | . | . | 5 | . | .
